# Reference: ChEMBL document CHEMBL2034857, “Discovery of the macrocycle (9E)-15-(2-(pyrrolidin-1-yl)ethoxy)-7,12,25-trioxa-19,21,24-triaza-tetracyclo[18.3.1.1(2,5).1(14,18)]hexacosa-1(24),2,4,9,14(26),15,17,20,22-nonaene (SB1578), a potent inhibitor of janus kinase 2/fms-like tyrosine kinase-3 (JAK2/FLT3) for the treatment of rheumatoid …” (J Med Chem, 2012)
# Legend:
# [1] = Half life in mouse liver microsomes at 5 uM; format: ADME, Microsome
# Method in brief: (§1)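 Compound at 5 μM with human, mouse or dog microsomes at 0.87 mg/mL, or rat and monkey microsomes at 1 mg/mL, in 50 mM potassium phosphate pH 7.4 with NADPH regenerating system at 37 °C.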
# [2] = Half life in human liver microsomes at 5 uM; format: ADME, Microsome; method in brief: as §1
# [3] = test system: Mus musculus; test: Antiarthritic activity in B10/R3 mouse immunized with bovine type2 collagen in Freund's complete adjuvant assessed as inhibition of increase in clinical arthritic scores at 105 mg/kg, po administered bid for 10 days measured for 10 days; format: functional; settings: B10/R3, 240 h
# [4] = target: T1, Tyrosine-protein kinase JAK3 (Homo sapiens, UniProt P52333); test: Inhibition of recombinant JAK3 using poly(Glu,Ala,Tyr) as substrate after 2 hrs by luminometric assay
# T1 sequence (P52333 whole entry): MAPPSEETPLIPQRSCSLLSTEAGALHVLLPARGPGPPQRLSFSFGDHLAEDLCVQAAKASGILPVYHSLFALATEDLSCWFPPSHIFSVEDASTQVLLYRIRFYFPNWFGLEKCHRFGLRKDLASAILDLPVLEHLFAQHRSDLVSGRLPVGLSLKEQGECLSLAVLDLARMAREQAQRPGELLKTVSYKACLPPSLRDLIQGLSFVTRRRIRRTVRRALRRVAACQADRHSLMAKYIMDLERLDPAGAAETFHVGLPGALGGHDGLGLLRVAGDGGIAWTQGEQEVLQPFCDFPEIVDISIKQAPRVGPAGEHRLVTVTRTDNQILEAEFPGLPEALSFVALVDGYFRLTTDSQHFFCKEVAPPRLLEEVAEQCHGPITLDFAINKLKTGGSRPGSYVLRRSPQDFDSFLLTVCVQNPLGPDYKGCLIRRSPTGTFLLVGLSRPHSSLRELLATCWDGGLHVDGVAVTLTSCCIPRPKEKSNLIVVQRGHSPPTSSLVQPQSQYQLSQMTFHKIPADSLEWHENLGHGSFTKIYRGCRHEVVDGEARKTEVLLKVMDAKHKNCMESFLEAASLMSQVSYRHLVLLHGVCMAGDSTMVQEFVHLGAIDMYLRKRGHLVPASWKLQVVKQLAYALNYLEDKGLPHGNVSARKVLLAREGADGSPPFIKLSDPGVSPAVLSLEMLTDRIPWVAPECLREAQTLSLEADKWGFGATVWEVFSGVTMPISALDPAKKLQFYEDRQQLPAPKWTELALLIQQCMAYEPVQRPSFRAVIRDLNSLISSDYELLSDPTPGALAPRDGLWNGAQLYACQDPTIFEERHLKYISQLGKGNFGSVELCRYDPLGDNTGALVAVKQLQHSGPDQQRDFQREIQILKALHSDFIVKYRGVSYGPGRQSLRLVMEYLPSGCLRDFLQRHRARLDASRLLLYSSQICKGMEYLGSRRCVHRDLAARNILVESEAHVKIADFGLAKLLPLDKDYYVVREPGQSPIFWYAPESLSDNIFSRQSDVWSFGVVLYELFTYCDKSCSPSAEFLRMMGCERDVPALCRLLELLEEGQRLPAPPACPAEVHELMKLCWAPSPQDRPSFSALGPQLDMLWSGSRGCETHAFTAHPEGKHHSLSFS
# [5] = Terminal half life in beagle dog at 5 mg/kg, po; format: ADME, organism-based, Canis lupus familiaris; design: dose 5 mg/kg, route oral; settings: in vivo, read-out: beta t1/2 (converted)
# Method in brief: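 Single oral dose by gavage as suspension in 0.5% methylcellulose/0.1% Tween 80 (mouse, rat, monkey) or in gelatin capsules (dog). Serial blood samples taken from 0 to 24 h into K3EDTA tubes; plasma stored at −70 °C until analysis. Parameters derived by noncompartmental methods. Rat, dog and monkey n = 3; mouse values estimated from mean concentration-time data, n = 3 mice per time point.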
# [6] = target: Cytochrome P450 3A4 (Homo sapiens, UniProt P08684); test: Inhibition of CYP3A4 in human liver microsomes using testosterone as substrate by LC-MS/MS analysis; format: ADME, Microsome
# Sequence of Cytochrome P450 3A4 (P08684 whole entry): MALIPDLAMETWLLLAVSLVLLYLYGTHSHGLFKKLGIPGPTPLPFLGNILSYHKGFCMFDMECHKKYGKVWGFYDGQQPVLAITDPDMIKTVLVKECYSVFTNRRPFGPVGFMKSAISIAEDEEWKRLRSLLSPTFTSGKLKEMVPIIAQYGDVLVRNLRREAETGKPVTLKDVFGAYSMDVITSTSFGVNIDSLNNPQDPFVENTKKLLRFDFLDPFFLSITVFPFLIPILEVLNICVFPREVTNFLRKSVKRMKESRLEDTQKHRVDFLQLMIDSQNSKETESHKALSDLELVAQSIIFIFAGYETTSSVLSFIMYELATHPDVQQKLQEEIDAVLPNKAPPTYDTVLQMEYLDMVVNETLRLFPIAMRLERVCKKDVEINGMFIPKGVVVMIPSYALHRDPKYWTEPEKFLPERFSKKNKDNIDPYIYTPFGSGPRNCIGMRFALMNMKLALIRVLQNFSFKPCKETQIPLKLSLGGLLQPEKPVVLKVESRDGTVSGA
# [7] = target: T2, Receptor-type tyrosine-protein kinase FLT3 (Homo sapiens, UniProt P36888); test: Inhibition of recombinant FLT3 using poly(Glu,Tyr) as substrate after 2 hrs by luminometric assay
# T2 sequence (P36888 whole entry): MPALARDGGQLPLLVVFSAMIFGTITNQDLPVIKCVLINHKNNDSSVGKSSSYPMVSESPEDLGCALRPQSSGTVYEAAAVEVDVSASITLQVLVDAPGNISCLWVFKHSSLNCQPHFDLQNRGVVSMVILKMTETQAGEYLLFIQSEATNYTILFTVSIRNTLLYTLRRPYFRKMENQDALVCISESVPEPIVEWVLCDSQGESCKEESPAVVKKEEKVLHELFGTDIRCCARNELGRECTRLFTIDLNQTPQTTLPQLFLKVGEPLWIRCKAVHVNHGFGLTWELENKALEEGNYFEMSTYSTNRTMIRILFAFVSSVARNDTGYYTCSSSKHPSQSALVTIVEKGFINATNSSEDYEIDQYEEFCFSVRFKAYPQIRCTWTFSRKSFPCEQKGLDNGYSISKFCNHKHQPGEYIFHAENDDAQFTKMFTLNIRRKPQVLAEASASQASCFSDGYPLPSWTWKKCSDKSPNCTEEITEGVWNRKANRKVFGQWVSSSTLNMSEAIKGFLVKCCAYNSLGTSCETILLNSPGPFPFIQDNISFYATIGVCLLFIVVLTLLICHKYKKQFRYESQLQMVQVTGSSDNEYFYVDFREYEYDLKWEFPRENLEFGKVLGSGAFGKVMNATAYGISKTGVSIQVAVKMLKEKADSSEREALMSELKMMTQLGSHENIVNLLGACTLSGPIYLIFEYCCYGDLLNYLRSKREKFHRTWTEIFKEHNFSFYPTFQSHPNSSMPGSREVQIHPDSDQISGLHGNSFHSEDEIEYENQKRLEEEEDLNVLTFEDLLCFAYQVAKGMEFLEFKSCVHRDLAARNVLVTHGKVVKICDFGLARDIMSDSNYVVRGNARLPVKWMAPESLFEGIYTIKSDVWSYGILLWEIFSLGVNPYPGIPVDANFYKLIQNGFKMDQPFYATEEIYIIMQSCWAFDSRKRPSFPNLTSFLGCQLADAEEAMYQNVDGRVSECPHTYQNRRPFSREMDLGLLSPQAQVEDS
# [8] = target: Cytochrome P450 2C9 (Homo sapiens, UniProt P11712); test: Inhibition of CYP2C9 in human liver microsomes using diclofenac as substrate by LC-MS/MS analysis; format: ADME, Microsome
# Sequence of Cytochrome P450 2C9 (P11712 whole entry): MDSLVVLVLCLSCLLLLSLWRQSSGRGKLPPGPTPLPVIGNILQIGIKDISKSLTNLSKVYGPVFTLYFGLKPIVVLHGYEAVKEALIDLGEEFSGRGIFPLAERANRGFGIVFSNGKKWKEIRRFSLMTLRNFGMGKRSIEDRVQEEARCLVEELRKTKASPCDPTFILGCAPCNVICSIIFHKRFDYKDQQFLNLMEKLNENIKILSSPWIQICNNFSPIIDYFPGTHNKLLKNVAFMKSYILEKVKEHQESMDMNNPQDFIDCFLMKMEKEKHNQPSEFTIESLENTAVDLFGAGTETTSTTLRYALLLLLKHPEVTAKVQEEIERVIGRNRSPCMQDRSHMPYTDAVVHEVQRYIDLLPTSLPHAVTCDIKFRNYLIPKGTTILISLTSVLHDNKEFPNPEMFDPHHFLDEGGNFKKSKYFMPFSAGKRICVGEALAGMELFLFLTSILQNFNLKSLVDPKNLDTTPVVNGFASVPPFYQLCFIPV
# [9] = target: Macrophage colony-stimulating factor 1 receptor (Homo sapiens, UniProt P07333); test: Inhibition of c-fms
# Sequence of Macrophage colony-stimulating factor 1 receptor (P07333 whole entry): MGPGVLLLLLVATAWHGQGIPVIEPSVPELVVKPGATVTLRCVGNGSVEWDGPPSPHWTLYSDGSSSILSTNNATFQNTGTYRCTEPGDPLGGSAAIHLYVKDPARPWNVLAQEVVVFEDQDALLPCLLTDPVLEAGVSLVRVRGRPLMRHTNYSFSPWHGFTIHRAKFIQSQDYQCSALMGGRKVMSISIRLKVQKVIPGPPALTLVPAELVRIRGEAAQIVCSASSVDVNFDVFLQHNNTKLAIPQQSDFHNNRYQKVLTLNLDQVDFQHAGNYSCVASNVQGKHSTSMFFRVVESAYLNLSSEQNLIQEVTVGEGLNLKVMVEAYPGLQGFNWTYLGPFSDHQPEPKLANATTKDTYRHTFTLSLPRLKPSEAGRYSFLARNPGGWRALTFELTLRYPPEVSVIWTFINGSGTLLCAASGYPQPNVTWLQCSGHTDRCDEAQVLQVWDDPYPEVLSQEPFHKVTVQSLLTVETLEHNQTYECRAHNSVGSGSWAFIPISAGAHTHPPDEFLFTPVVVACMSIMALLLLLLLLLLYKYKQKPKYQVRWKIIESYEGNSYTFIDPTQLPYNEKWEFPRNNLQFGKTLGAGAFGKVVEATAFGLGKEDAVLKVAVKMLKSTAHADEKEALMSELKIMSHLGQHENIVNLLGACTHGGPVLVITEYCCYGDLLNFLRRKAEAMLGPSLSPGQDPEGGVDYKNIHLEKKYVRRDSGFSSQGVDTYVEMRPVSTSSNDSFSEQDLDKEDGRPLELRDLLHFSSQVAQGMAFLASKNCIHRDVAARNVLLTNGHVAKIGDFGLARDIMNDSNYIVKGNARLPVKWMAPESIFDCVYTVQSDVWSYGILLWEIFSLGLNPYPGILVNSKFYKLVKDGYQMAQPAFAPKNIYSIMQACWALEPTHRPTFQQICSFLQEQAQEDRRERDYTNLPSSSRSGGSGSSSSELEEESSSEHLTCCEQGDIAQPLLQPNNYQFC
structure (smiles),measurement,setting,value
C1=C2COC/C=C/COCc3cc(ccc3OCCN3CCCC3)Nc3nccc(n3)C(=C1)O2 (mixture of isomers) [CT-1578],half-life at 5 µM,[1],> 1 h
same,half-life at 5 µM,[2],> 1 h
same,inhibition in vivo at 105 mg/kg,[3],23%
same,IC50,[4],4.3 µM
same,half-life,[5],1.5 h
same,IC50,[6],> 10 µM
same,IC50,[7],0.06 µM
same,IC50,[8],> 10 µM
same,IC50,[9],0.069 µM
